Measurements as given in ChEMBL document CHEMBL3352349, “Synthesis and biological evaluation of new nitrogen-containing diselenides” (Eur J Med Chem, 2014).
The source made the active and inactive calls. The calls are words filed in the database; no cut-off is given here.

Experiments:
[1] = Antioxidant activity assessed as glutathione peroxidase-like activity by UV spectrophotometry relative to (PhSe)2; type: physicochemical
In short: (§1)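 Tomoda-type thiol peroxidase model run in methanol, or ethanol where needed for solubility, at 25 (±3) °C. Catalyst at 0.1 mM final and PhSH at 2 mM final were mixed. After about 120 s, H₂O₂ was added to 5 mM final. PhSSPh formation was followed at 305 nm, with runs repeated more than three times. T₅₀ is the time to halve the thiol after H₂O₂ addition. Ebselen and (PhSe)₂ were each set to 1.0.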

[2] = Antioxidant activity assessed as glutathione peroxidase-like activity by UV spectrophotometry relative to ebselen; type: physicochemical; in short: as §1
[3] = molecular target: T1, Thioredoxin reductase 1, cytoplasmic (Rattus norvegicus) (UniProt O89049); assay: Activity of partially purified rat Thioredoxin reductase assessed as NADPH oxidation after 10 mins by spectrophotometry
T1 sequence (whole entry): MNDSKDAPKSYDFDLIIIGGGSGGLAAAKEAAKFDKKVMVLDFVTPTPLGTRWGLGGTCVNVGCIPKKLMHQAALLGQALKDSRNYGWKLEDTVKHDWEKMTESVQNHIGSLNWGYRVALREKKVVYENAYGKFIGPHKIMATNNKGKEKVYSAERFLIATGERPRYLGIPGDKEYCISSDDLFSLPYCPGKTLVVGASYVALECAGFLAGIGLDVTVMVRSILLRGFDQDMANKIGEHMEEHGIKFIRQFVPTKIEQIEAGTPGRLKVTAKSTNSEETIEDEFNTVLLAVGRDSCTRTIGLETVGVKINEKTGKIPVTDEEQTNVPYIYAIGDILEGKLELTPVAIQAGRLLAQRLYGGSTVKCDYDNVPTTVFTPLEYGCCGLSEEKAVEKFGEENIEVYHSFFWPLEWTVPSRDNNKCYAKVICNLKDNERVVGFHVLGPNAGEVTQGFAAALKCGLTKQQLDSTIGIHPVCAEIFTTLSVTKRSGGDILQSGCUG
In short: (§2)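 Enzyme: partially purified TrxR from rat liver. NADPH consumption read at 340 nm over 10 min, with or without the organoselenium compound. Activity is given as nmol NADPH/min/mg. Efficiency is expressed relative to ebselen. In the reference reaction, NADPH oxidation was checked for sensitivity to […] AuCl₃. Details are in the cited reference.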

[4] = molecular target: T1, Thioredoxin reductase 1, cytoplasmic (Rattus norvegicus); assay: Activity of partially purified rat Thioredoxin reductase assessed as NADPH oxidation after 10 mins by spectrophotometry relative to ebselen; in short: as §2
Brain = assay: Antioxidant activity in rat brain homogenate assessed as inhibition of Fe(II)-induced TBARS formation after 60 mins by spectrophotometry; type: functional, tissue-based
[5] = Antioxidant activity assessed as glutathione peroxidase-like activity assessed as time required to reduce the thiol concentration by 50% after addition of H2O2 by UV spectrophotometry; type: physicochemical; in short: as §1
[6] = molecular target: T1, Thioredoxin reductase 1, cytoplasmic (Rattus norvegicus); assay: Activity of partially purified rat Thioredoxin reductase assessed as 5 umol/L AuCl3-mediated inhibition of NADPH oxidation by spectrophotometry
In short: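 Partially purified rat liver TrxR was used. NADPH consumption was followed at 340 nm for 10 min in the absence or presence of an organoselenium catalyst. AuCl3 was added to the reaction containing the reference selenium catalyst. Activity was expressed as nmol NADPH/min/mg.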

Question: Which results are given for `O=C(C[Se][Se]CC(=O)NCCc1ccccc1)NCCc1ccccc1`?
Answer: Ratio [1]: 1.23; Ratio [2]: 3.43; Activity [3]: 19.1 nmol/min/mg; Ratio [4]: 5.6; inhibition (Brain): Active; Time [5]: 44.9 min

Question: With `O=c1c2ccccc2[se]n1-c1ccccc1` [EBSELEN] as the compound, how does the inhibition [6] read?
Answer: > 95%

Question: And the Activity [3]?
Answer: 3.4 nmol/min/mg

Question: What about the Time [5] of the same compound?
Answer: 154.26 min

Question: What does the source list for `CC(Cc1ccccc1)NC(=O)CC[Se][Se]CCC(=O)NC(C)Cc1ccccc1` (centres undefined)?
Answer: Ratio [2]: 2.03; Activity [3]: 13.7 nmol/min/mg; Ratio [4]: 4; inhibition (Brain): Active; Time [5]: 76 min

Question: Which Ratio [2] does the source give for `c1ccc([Se][Se]c2ccccc2)cc1` here?
Answer: 2.8

Question: And the Time [5]?
Answer: 55.04 min

Question: What does the source list for `O=C(CC[Se][Se]CCC(=O)NCCc1ccccc1)NCCc1ccccc1`?
Answer: Ratio [2]: 1.89; Activity [3]: 16.1 nmol/min/mg; Ratio [4]: 4.7; inhibition (Brain): Active; Time [5]: 81.43 min

Question: With `CC(Cc1ccccc1)NC(=O)C[Se][Se]CC(=O)NC(C)Cc1ccccc1` (centres undefined) as the compound, how does the Activity [3] read?
Answer: 0 nmol/min/mg

Question: And the inhibition (Brain)?
Answer: Active

Question: What about the Time [5] of the same compound?
Answer: 299.63 min

Question: With `CC(Cc1ccccc1)NC(=O)c1ccccc1[Se][Se]c1ccccc1C(=O)NC(C)Cc1ccccc1` (centres undefined) as the compound, how does the Ratio [1] read?
Answer: 3.26

Question: What about the Ratio [2] of the same compound?
Answer: 9.14

Question: What about the Activity [3] of the same compound?
Answer: 0 nmol/min/mg

Question: And the inhibition (Brain)?
Answer: Active

Question: What about the Time [5] of the same compound?
Answer: 16.87 min

Question: For `O=C(NCCc1ccccc1)c1ccccc1[Se][Se]c1ccccc1C(=O)NCCc1ccccc1`, which Ratio [1] is on record?
Answer: 1.85

Question: And the Ratio [2]?
Answer: 5.2

Question: What about the Activity [3] of the same compound?
Answer: 0 nmol/min/mg

Question: What about the inhibition (Brain) of the same compound?
Answer: Active

Question: And the Time [5]?
Answer: 29.73 min
